One assay concerns A549. Description: Cytotoxicity against human A549 cells after 48 hrs by sulforhodamine B assay. The assay is classed as functional. As to conditions: A549, 48 h, read-out: GI50. In outline: (§1)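 Cells were grown in RPMI 1640 with 10% FBS and 2 mM L-glutamine, plated at densities set by doubling time, and pre-incubated 24 h at 37 °C, 5% CO2. Drugs were tested at 0.1, 1, 10 and 100 µM in triplicate wells for 48 h continuous exposure. Cells were fixed with 10% TCA (final) and stained with 0.4% SRB. A540 was read against a 690 nm reference, and percent growth was calculated relative to control. Experiments were repeated three times.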
(In general: In SRB staining, fixed cells bind dye roughly in proportion to their protein.)

The next assay deals with KB. Description: Cytotoxicity against human KB cells after 48 hrs by sulforhodamine B assay. The assay is classed as functional. A digest of the protocol: as §1
The subject of a further assay is OVCAR-8. Description: Cytotoxicity against human OVCAR8 cells after 48 hrs by sulforhodamine B assay. The assay is classed as functional. As to conditions: OVCAR-8, 48 h, read-out: GI50. A digest of the protocol: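 Run by the NCI 60-cell-line screen. A one-dose pre-test was done first, followed by the main test over a 5-log dose range (10^-4 to 10^-8 M). Results are reported as log molar GI50 (50% net growth inhibition), TGI (total growth inhibition) and LC50 (50% net cell death), with mean-graph midpoints across all lines.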

For a further assay, the system named is A2780. Description: Cytotoxicity against human A2780 cells after 48 hrs by sulforhodamine B assay. The assay is classed as functional. The conditions noted are these: A2780, 48 h. A digest of the protocol:
as §1

The next assay has as its system PC-3. Description: Cytotoxicity against human PC3 cells after 48 hrs by sulforhodamine B assay. The assay is classed as functional. The conditions noted are these: PC-3, 48 h, read-out: GI50. A digest of the protocol: as §1
The subject of assay [1] is MCF7. Description: Induction of apoptosis in human MCF7 cells assessed as nuclear fragmentation at 2.5 uM after 48 hrs by DAPI staining. Type of assay: functional, cell-based. In outline: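 MCF-7 cells grown on glass coverslips and incubated 48 h with or without compound. Fixed in 3% paraformaldehyde/0.02% glutaraldehyde in PBS, stained with DAPI, and nuclear morphology examined by fluorescence microscopy.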

The target in the next assay is Tubulin (Homo sapiens) (UniProt P68371+Q9H4B7+P0DPH7+P68366+Q13509+Q71U36+P04350+Q3ZCM7+P07437+P68363+Q9BQE3+Q6PEY2+Q13885+Q9BVA1+Q9BUF5). As to conditions: MCF7, 2.5 uM.
Assay [2] relates to MCF7. Description: Cell cycle arrest in human MCF7 cells assessed as accumulation at S phase at 5 uM after 24 hrs using propidium iodide staining by flow cytometry relative to control. Type of assay: functional. A digest of the protocol:
(§2)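 MCF-7 cells were seeded at 5×10^5 per 60 mm dish and grown 24 h. They were then exposed to 5 uM compound for a further 24 h, with untreated control cells alongside. Cells were trypsinised, fixed in ice-cold 70% ethanol (4 °C, 30 min), treated with 1 mg/ml RNase A (37 °C, 30 min) and stained with propidium iodide/citrate/Triton solution. DNA content was read by flow cytometry on 20,000 events.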

Assay [3] deals with MCF7. Description: Cell cycle arrest in human MCF7 cells assessed as accumulation at G0 phase at 5 uM after 24 hrs using propidium iodide staining by flow cytometry relative to control. The assay is classed as functional. In outline: as §2
Assay [4] has as its system MCF7. Description: Cell cycle arrest in human MCF7 cells assessed as accumulation at G1 phase at 5 uM after 24 hrs using propidium iodide staining by flow cytometry relative to control. Type of assay: functional. A digest of the protocol: as §2
The test system of assay [5] is MCF7. Description: Cell cycle arrest in human MCF7 cells assessed as accumulation at G2/M phase at 5 uM after 24 hrs using propidium iodide staining by flow cytometry relative to control. The assay is classed as functional. A digest of the protocol: as §2
Assay [6] has as its system MCF7. Description: Reduction of cyclin A expression in human MCF7 cells at 5 uM after 24 hrs by Western blotting. Type of assay: functional, cell-based. A digest of the protocol: (§3)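 MCF-7 cells, kept in DMEM with 10% fetal calf serum at 37 °C under 5% CO2, treated 24 h. Lysis in ice-cold RIPA with protease inhibitors; Bradford quantitation; 30 µg protein per lane on 12% SDS-PAGE, then PVDF. Primary antibodies (1:500) at 4 °C overnight; HRP secondary (1:2000); chemiluminescence detection; β-actin loading control.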
Background: Immunoblotting shows a protein as a band on a membrane.

The subject of assay [7] is MCF7. Description: Induction of apoptosis in human MCF7 cells assessed as increase of cleaved PARP level at 5 uM after 24 hrs by Western blotting. Type of assay: functional, cell-based. A digest of the protocol: as §3

Counter-ions that a name gives are not always drawn. Activity calls are given as the source filed them. The calls are words filed in the database; no cut-off is given here.

As usually defined, the GI50 is the concentration at which growth is held to half of that of the control. For `COc1ccc(-c2cc(-c3cc(OC)c(OC)c(OC)c3)on2)cc1OCCCCOc1cc(C2NC(=O)c3ccccc3N2)ccc1OC` (stereo unspecified), the GI50 in the assay on A549 was more than 100000 nM; in the assay on KB it was more than 100000 nM; in the assay on OVCAR-8, 150 nM; with A2780, more than 100000 nM; with PC-3 it was 2100 nM.
With `COC(=O)Nc1nc2cc(C(=O)c3cccs3)ccc2[nH]1`, the result in the assay on MCF7 [1] was Active. Also, the inhibition entry at Tubulin (Homo sapiens) is “Active”.
Consider `COc1cc(C2NC(=O)c3ccccc3N2)ccc1OCCCCCBr` (stereo unspecified), for which the Activity in the assay on MCF7 [2] is given as 12.75%; with MCF7 [3] it was 1.61%; in the assay on MCF7 [4], 69%; with MCF7 [5], 16.64%.
`COc1cc(C2NC(=O)c3ccccc3N2)ccc1OCCCCOc1c(OC)cc(C2=NOC(c3cc(OC)c(OC)c(OC)c3)C2)cc1OC` (stereo unspecified): the 50% growth inhibitory concentration (GI50) is 14000 nM with A549; 21000 nM in the assay with KB; 300 nM in the assay with OVCAR-8; more than 100000 nM in the assay on A2780; 460 nM in the assay on PC-3.
For `COc1cc(C2NC(=O)c3ccccc3N2)ccc1OCCCCCOc1cc(C2CC(c3cc(OC)c(OC)c(OC)c3)=NO2)ccc1OC` (stereo unspecified), the GI50 in the assay on A549 was 160 nM; in the assay with KB, 27000 nM; in the assay with OVCAR-8, 140 nM; in the assay with A2780, more than 100000 nM; with PC-3, 2400 nM.
As for `COc1cc(C2NC(=O)c3ccccc3N2)ccc1OCCCOc1c(OC)cc(C2=NOC(c3cc(OC)c(OC)c(OC)c3)C2)cc1OC` (stereo unspecified), the GI50 in the assay on A549 was 20000 nM; with KB it was 22000 nM; with OVCAR-8 it was 280 nM; in the assay with A2780, more than 100000 nM; in the assay on PC-3, 520 nM.
In the case of `COc1cc(C2NC(=O)c3ccccc3N2)ccc1OCCCCOc1cc(C2CC(c3cc(OC)c(OC)c(OC)c3)=NO2)ccc1OC` (stereo unspecified), the GI50 with A549 was determined as 150 nM; in the assay with KB, 30000 nM; in the assay with OVCAR-8, 180 nM; in the assay with A2780, 22000 nM; in the assay on PC-3, 2800 nM.
Consider `COc1ccc(C2NC(=O)c3ccccc3N2)cc1OCCCCOc1c(OC)cc(-c2cc(-c3cc(OC)c(OC)c(OC)c3)no2)cc1OC` (stereo unspecified), for which the GI50 with A549 was 180 nM; in the assay with KB it was 26000 nM; in the assay on OVCAR-8, 25000 nM; in the assay with A2780, 2000 nM; in the assay with PC-3, 2000 nM.
Consider `COc1cc(C2NC(=O)c3ccccc3N2)ccc1OCCCOc1cc(C2CC(c3cc(OC)c(OC)c(OC)c3)=NO2)ccc1OC` (stereo unspecified), for which the GI50 with A549 was 170 nM; in the assay with KB, 28000 nM; with OVCAR-8, 170 nM; in the assay with A2780, 26000 nM; with PC-3 it was 2500 nM.
For `COc1cccc2c1C(=O)c1c(O)c3c(c(O)c1C2=O)C[C@@](O)(C(=O)CO)C[C@@H]3O[C@H]1C[C@H](N)[C@H](O)[C@H](C)O1` [DOXORUBICIN HYDROCHLORIDE], the GI50 with A549 stood at 130 nM; in the assay on KB it was 190 nM; in the assay with OVCAR-8, 150 nM; with A2780 it was 180 nM; in the assay with PC-3, 160 nM.
On to `COc1ccc(/C=C\c2cc(OC)c(OC)c(OC)c2)cc1O` [COMBRETASTATIN A4], for which the result with MCF7 [6] and with MCF7 [7] was Active. For the same compound, the Activity in the assay with MCF7 [2] worked out at 15.92%; in the assay with MCF7 [3] it was 2.53%; in the assay on MCF7 [4], 16.05%; with MCF7 [5], 65.5%.
Take `COc1cc(C2=NOC(c3cc(OC)c(OC)c(OC)c3)C2)cc(OC)c1O` (stereo unspecified): the Activity with MCF7 [2] amounted to 20.6%; with MCF7 [3], 0.5%; with MCF7 [4], 44.54%; in the assay with MCF7 [5], 34.36%.

(Values after ChEMBL document CHEMBL1667760, “Synthesis and biological evaluation of 3,5-diaryl isoxazoline/isoxazole linked 2,3-dihydroquinazolinone hybrids as anticancer agents” (2011).)
